Data taken from ChEMBL document CHEMBL1151801, “Synthesis of new indeno[1,2-e]pyrimido[4,5-b][1,4]diazepine-5,11-diones as potential antitumor agents” (2008).

What was measured:
Assay type in all cases: functional
[1] = tested on: CAKI-1; experiment: Antitumor activity against human Caki1 cells after 48 hrs by SRB assay; settings: CAKI-1, 48 h
Outline: (§1)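 NCI in vitro human tumor cell line screen. Cells were exposed continuously to compound for 48 h at five concentration levels (100, 10, 1.0, 0.1 and 0.01). Growth was estimated by sulforhodamine B protein staining. GI50 is the concentration giving a 50% reduction in net protein increase relative to control cells over the incubation.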

[2] = tested on: A498; experiment: Antitumor activity against human A498 cells after 48 hrs by SRB assay; settings: A498, 48 h; outline: as §1
[3] = tested on: 786-0; experiment: Antitumor activity against human 786-0 cells after 48 hrs by SRB assay; settings: 786-0, 48 h; outline: as §1
[4] = tested on: SK-OV-3; experiment: Antitumor activity against human SKOV3 cells after 48 hrs by SRB assay; settings: SK-OV-3, 48 h; outline: as §1
[5] = tested on: OVCAR-8; experiment: Antitumor activity against human OVCAR8 cells after 48 hrs by SRB assay; settings: OVCAR-8, 48 h; outline: as §1
[6] = tested on: OVCAR-4; experiment: Antitumor activity against human OVCAR4 cells after 48 hrs by SRB assay; settings: OVCAR-4, 48 h; outline: as §1
[7] = tested on: OVCAR-3; experiment: Antitumor activity against human OVCAR-3 cells after 48 hrs by SRB assay; settings: OVCAR-3, 48 h; outline: as §1
[8] = tested on: IGROV-1; experiment: Antitumor activity against human IGROV1 cells after 48 hrs by SRB assay; settings: IGROV-1, 48 h; outline: as §1
[9] = tested on: U-251; experiment: Antitumor activity against human U251 cells after 48 hrs by SRB assay; settings: U-251, 48 h
Outline: (§2)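 NCI in vitro human tumor cell line screen. Continuous 48 h drug exposure at five concentrations (100, 10, 1.0, 0.1 and 0.01 µM). Cell growth estimated by sulforhodamine B protein staining. GI50 defined as the concentration giving 50% reduction in net protein increase versus control cells over the incubation.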

[10] = tested on: SNB-75; experiment: Antitumor activity against human SNB75 cells after 48 hrs by SRB assay; settings: SNB-75, 48 h; outline: as §1
[11] = tested on: SF-539; experiment: Antitumor activity against human SF539 cells after 48 hrs by SRB assay; settings: SF-539, 48 h; outline: as §1
[12] = tested on: ACHN; experiment: Antitumor activity against human ACHN cells after 48 hrs by SRB assay; outline: as §1
[13] = tested on: SF-295; experiment: Antitumor activity against human SF295 cells after 48 hrs by SRB assay; settings: SF-295, 48 h; outline: as §1
[14] = tested on: SF-268; experiment: Antitumor activity against human SF268 cells after 48 hrs by SRB assay; settings: SF-268, 48 h; outline: as §1
[15] = tested on: SW-620; experiment: Antitumor activity against human SW620 cells after 48 hrs by SRB assay; settings: SW-620, 48 h; outline: as §2
[16] = tested on: KM12; experiment: Antitumor activity against human KM12 cells after 48 hrs by SRB assay; settings: KM12, 48 h; outline: as §1
[17] = tested on: HT-29; experiment: Antitumor activity against human HT-29 cells after 48 hrs by SRB assay; settings: HT-29, 48 h; outline: as §1
[18] = tested on: HCT-15; experiment: Antitumor activity against human HCT15 cells after 48 hrs by SRB assay; settings: HCT-15, 48 h; outline: as §1
[19] = tested on: HCT-116; experiment: Antitumor activity against human HCT116 cells after 48 hrs by SRB assay; settings: HCT-116, 48 h; outline: as §1
[20] = tested on: COLO 205; experiment: Antitumor activity against human COLO205 cells after 48 hrs by SRB assay; settings: COLO 205, 48 h; outline: as §1
[21] = tested on: NCI-H522; experiment: Antitumor activity against human NCI-H522 cells after 48 hrs by SRB assay; settings: NCI-H522, 48 h; outline: as §1
[22] = tested on: NCI-H322M; experiment: Antitumor activity against human NCI-H322M cells after 48 hrs by SRB assay; outline: as §1
[23] = tested on: NCI-H23; experiment: Antitumor activity against human NCI-H23 cells after 48 hrs by SRB assay; settings: NCI-H23, 48 h; outline: as §1
[24] = tested on: NCI-H226; experiment: Antitumor activity against human NCI-H226 cells after 48 hrs by SRB assay; settings: NCI-H226, 48 h; outline: as §1
[25] = tested on: HOP-92; experiment: Antitumor activity against human HOP92 cells after 48 hrs by SRB assay; settings: HOP-92, 48 h; outline: as §1
[26] = tested on: MOLT-4; experiment: Antitumor activity against human MOLT4 cells after 48 hrs by SRB assay; settings: MOLT-4, 48 h; outline: as §1
[27] = tested on: K562; experiment: Antitumor activity against human K562 cells after 48 hrs by SRB assay; settings: K562, 48 h; outline: as §1
[28] = tested on: HL-60(TB); experiment: Antitumor activity against human HL-60(TB) cells after 48 hrs by SRB assay; settings: HL-60, 48 h; outline: as §1
[29] = tested on: CCRF-CEM; experiment: Antitumor activity against human CCRF-CEM cells after 48 hrs by SRB assay; outline: as §1
[30] = tested on: UO-31; experiment: Antitumor activity against human UO31 cells after 48 hrs by SRB assay; settings: UO-31, 48 h; outline: as §2
[31] = tested on: DU-145; experiment: Antitumor activity against human DU145 cells after 48 hrs by SRB assay; settings: DU-145, 48 h; outline: as §1
[32] = tested on: MCF7; experiment: Antitumor activity against human MCF7 cells after 48 hrs by SRB assay; settings: MCF7, 48 h; outline: as §1
[33] = tested on: NCI/ADR-RES; experiment: Antitumor activity against human NCI/ADR-RES cells after 48 hrs by SRB assay; outline: as §1
[34] = tested on: MDA-MB-231; experiment: Antitumor activity against human MDA-MB-231 cells after 48 hrs by SRB assay; settings: MDA-MB-231, 48 h; outline: as §1
[35] = Antitumor activity against human Hs 578T cells after 48 hrs by SRB assay; outline: as §1
[36] = tested on: MDA-MB-435; experiment: Antitumor activity against human MDA-MB-435 cells after 48 hrs by SRB assay; settings: MDA-MB-435, 48 h; outline: as §1
[37] = tested on: T47D; experiment: Antitumor activity against human T47D cells after 48 hrs by SRB assay; outline: as §2
[38] = read-out: LC50 (the source's name)

Compound: CSc1nc2c(c(=O)[nH]1)NC1=C(C(=O)c3ccccc31)C(c1ccccc1)N2 (centres undefined)
- GI50 [1]: 2.18 µM
- LC50 [1]: > 100 µM
- GI50 [2]: 2 µM
- LC50 [2]: > 100 µM
- GI50 [3]: 6.44 µM
- CC50 [3, 38]: > 100 µM
- GI50 [4]: 7.65 µM
- LC50 (concentration killing 50% of cells) [4]: > 100 µM
- GI50 [5]: 19.1 µM
- LC50 (concentration causing 50% net cell kill) [5]: > 100 µM
- GI50 [6]: 5.62 µM
- CC50 [6, 38]: > 100 µM
- GI50 [7]: 2.12 µM
- CC50 [7, 38]: 46.4 µM
- GI50 [8]: 4.54 µM
- CC50 [8, 38]: > 100 µM
- GI50 [9]: 3.52 µM
- CC50 [9, 38]: > 100 µM
- GI50 [10]: 1.27 µM
- LC50 [10]: > 100 µM
- GI50 [11]: 2.84 µM
- LC50 (concentration killing 50% of cells) [11]: > 100 µM
- GI50 [12]: 3.73 µM
- CC50 [12, 38]: > 100 µM
- GI50 [13]: 1.91 µM
- CC50 [13, 38]: > 100 µM
- GI50 [14]: 4.55 µM
- CC50 [14, 38]: > 100 µM
- GI50 [15]: 2.92 µM
- LC50 [15]: > 100 µM
- GI50 [16]: 2.27 µM
- CC50 [16, 38]: > 100 µM
- GI50 [17]: 2.97 µM
- LC50 [17]: > 100 µM
- GI50 [18]: 2.8 µM
- LC50 (concentration killing 50% of starting cells) [18]: > 100 µM
- GI50 [19]: 4.21 µM
- LC50 (50% lethal concentration) [19]: > 100 µM
- GI50 [20]: 3.53 µM
- CC50 [20, 38]: > 100 µM
- GI50 [21]: 1.41 µM
- CC50 [21, 38]: > 100 µM
- GI50 [22]: 13.5 µM
- CC50 [22, 38]: > 100 µM
- GI50 [23]: 5.82 µM
- LC50 [23]: > 100 µM
- GI50 [24]: 4.2 µM
- LC50 [24]: > 100 µM
- GI50 [25]: 12 µM
- LC50 [25]: > 100 µM
- GI50 [26]: 5.24 µM
- LC50 [26]: > 100 µM
- GI50 [27]: 1.27 µM
- LC50 [27]: > 100 µM
- GI50 [28]: 2.51 µM
- LC50 [28]: > 100 µM
- GI50 [29]: 5.92 µM
- CC50 [29, 38]: > 100 µM
- GI50 [30]: 5.23 µM
- CC50 [30, 38]: > 100 µM
- GI50 [31]: 13.4 µM
- CC50 [31, 38]: > 100 µM
- GI50 [32]: 2.4 µM
- LC50 (concentration causing 50% net cell kill) [32]: > 100 µM
- GI50 [33]: 4.54 µM
- LC50 [33]: > 100 µM
- GI50 [34]: 4.09 µM
- LC50 (lethal concentration, 50% net cell kill) [34]: > 100 µM
- GI50 [35]: 2.1 µM
- CC50 [35, 38]: > 100 µM
- GI50 [36]: 0.49 µM
- LC50 [36]: > 100 µM
- GI50 [37]: 4.61 µM
- CC50 [37, 38]: > 100 µM
